For orientation: MIC means the lowest concentration found to suppress growth.

SMILES strings stand for the structures. Converted amounts (≈) assume the structure as drawn.

The subject of this experiment is Candida albicans. The experiment can be described thus: Antifungal activity against Candida albicans ATCC 10231 by NCCLS-protocol based microplate reader analysis. In kind it is functional. A digest of the protocol:
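Broth microdilution per NCCLS. Strains grown on potato dextrose agar; inoculum prepared from broth culture (28 °C, 48 h) and adjusted to 104 mycelial fragments/mL. Compounds from 100 μM DMSO stock were serially diluted in triplicate, spore suspension added to 200 μL final volume. Carbendazim served as positive control. Absorbance read at 492 nm after incubation; MIC calculated.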
With `CO[C@@H]1[C@@H](C)O[C@@H](OC[C@@]23C[C@@H]4[C@H](C)CC[C@H]4[C@@]4(C=O)C[C@@H]2C=C(C(C)C)[C@@]34C(=O)O)[C@@H](O)[C@@]12OC(=O)[C@H](CCCCCCCC(=O)O)O2`, the minimum inhibitory concentration (MIC) was determined as 3.7 µM (≈ 2.56 µg/mL).
The figure for `CO[C@@H]1[C@@H](C)O[C@@H](OC[C@@]23C[C@@H]4[C@H](C)CC[C@H]4[C@@]4(C(=O)O)C[C@@H]2C=C(C(C)C)[C@@]34C(=O)O)[C@@H](O)[C@@]12OC(=O)[C@H](CCCCCCCC(=O)O)O2` is 15 µM (≈ 10.6 µg/mL).
The compound `COC(=O)CCC[C@@H]1O[C@@]2(OC1=O)[C@H](O)[C@H](OC[C@@]13C[C@@H]4[C@H](C)CC[C@H]4[C@@]4(C=O)C[C@@H]1C=C(C(C)C)[C@@]34C(=O)O)O[C@H](C)[C@H]2OC` came in with an MIC of 9.8 µM (≈ 6.36 µg/mL).
Turning to `CC(C)C1=C[C@H]2C[C@]3(C(=O)O)[C@@H]4CC[C@@H](C)[C@H]4C[C@@]2(CO)[C@]13C(=O)O`, the MIC was 24 µM (≈ 8.36 µg/mL).
For `CO[C@@H]1[C@@H](C)O[C@@H](OC[C@@]23C[C@@H]4[C@H](C)CC[C@H]4[C@@]4(C=O)C[C@@H]2C=C(C(C)C)[C@@]34C(=O)O)[C@@H](O)[C@@]12OC(=O)[C@H](CCCCCC(=O)O)O2`, the MIC is 8.7 µM (≈ 5.77 µg/mL).
For `COC(=O)CCCCCCC[C@@H]1O[C@@]2(OC1=O)[C@H](O)[C@H](OC[C@@]13C[C@@H]4[C@H](C)CC[C@H]4[C@@]4(C=O)C[C@@H]1C=C(C(C)C)[C@@]34C(=O)O)O[C@H](C)[C@H]2OC`, it took 2.9 µM (≈ 2.04 µg/mL) to inhibit growth (MIC).
`COC(=O)CCCCCCC[C@@H]1O[C@@]2(OC1=O)[C@H](O)[C@H](OC[C@@]13C[C@@H]4[C@H](C)CC[C@H]4[C@@]4(C(=O)O)C[C@@H]1C=C(C(C)C)[C@@]34C(=O)O)O[C@H](C)[C@H]2OC` displayed an MIC of 13 µM (≈ 9.37 µg/mL).
Compound `CO[C@@H]1[C@@H](C)O[C@@H](OC[C@@]23C[C@@H]4[C@H](C)CC[C@H]4[C@@]4(C=O)C[C@@H]2C=C(C(C)C)[C@@]34C(=O)O)[C@@H](O)[C@@]12OC(=O)[C@H](CCCC(=O)O)O2` came in with a minimum inhibitory concentration (MIC) of 12 µM (≈ 7.62 µg/mL).
To `CC(C)C1=C[C@H]2C[C@]3(C=O)[C@@H]4CC[C@@H](C)[C@H]4C[C@@]2(CO)[C@]13C(=O)O` belongs 18 µM (≈ 5.98 µg/mL); to `COC(=O)Nc1nc2ccccc2[nH]1` [CARBENDAZIM], 0.16 µM (≈ 0.0306 µg/mL).

The values are drawn from ChEMBL document CHEMBL4414571, “Sordarin Diterpene Glycosides with an Unusual 1,3-Dioxolan-4-one Ring from the Zoanthid-Derived Fungus Curvularia hawaiiensis TA26-15” (2019).
